Drawing on ChEMBL document CHEMBL1143260, “Substrate specificity and screening of the integral membrane protease Pla” (Bioorg Med Chem Lett, 2008), this text covers Activity for 8 compounds.

Calls of active or inactive are those of the source. The calls are words filed in the database; no cut-off is given here. Residues, ends and D or L forms follow the SMILES beside them. *: point of attachment. X1 = CN(C)c1ccc(/N=N/c2ccc(C(=O)*)cc2)cc1; EDANS = O=S(=O)(O)c1cccc2c(NCCN*)cccc12

Assay [1] concerns the target Tissue-type plasminogen activator (Homo sapiens) (UniProt P00750). The assay can be described thus: Inhibition of recombinant plasminogen activator assessed as conversion of plasminogen to plasmin in fibrinolytic assay. In outline:
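Fibrin plate functional assay: purified Pla was pre-incubated with the peptide, dissolved in DMSO or water and tested in 2-fold dilutions. Samples were spotted onto an opalescent fibrin film containing plasminogen. No-peptide spots served as controls.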

Assay [2] shares this target. The assay can be described thus: Hydrolysis activity of plasminogen activator by LC-MS analysis. The gist of the method: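 Peptides were incubated with Pla, and the reaction mixtures were analysed by LC-MS. Cleavage was assigned from product retention time and mass, for example a DABCYL-Arg-OH fragment.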
The target of assay [3] is T1, Plasminogen activator (Yersinia pestis) (UniProt P17811).
T1 sequence (whole entry): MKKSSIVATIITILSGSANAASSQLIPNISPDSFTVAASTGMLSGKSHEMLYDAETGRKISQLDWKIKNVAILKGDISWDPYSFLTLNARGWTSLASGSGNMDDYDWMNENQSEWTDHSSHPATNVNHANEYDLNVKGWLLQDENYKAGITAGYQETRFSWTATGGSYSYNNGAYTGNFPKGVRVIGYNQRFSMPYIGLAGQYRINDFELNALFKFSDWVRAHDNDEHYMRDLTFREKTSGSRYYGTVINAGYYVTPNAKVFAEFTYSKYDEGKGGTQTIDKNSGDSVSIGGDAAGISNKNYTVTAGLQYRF
The assay can be described thus: Inhibition of plasminogen activator in Yersinia pestis by fluorometric assay.

The target in assay [4] is T1, Plasminogen activator (Yersinia pestis). The assay can be described thus: Inhibition of plasminogen activator in Yersinia pestis assessed as conversion of plasminogen to plasmin in fibrinolytic assay. The gist of the method:
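Fibrin plate assay. Purified recombinant Pla was pre-incubated with the peptide in 2-fold dilutions (dissolved in DMSO or water), then spotted onto an opalescent fibrin film. Pla converts plasminogen to plasmin, and fibrinolysis appears as a clear spot. Inhibition was judged against spots with no peptide added.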

Assay [5] has as its target Urokinase-type plasminogen activator (Homo sapiens) (UniProt P00749). The assay can be described thus: Inhibition of urokinase-type plasminogen activator.
The target of assay [6] is Tissue-type plasminogen activator (Homo sapiens) (UniProt P00750). The assay can be described thus: Inhibition of purified recombinant plasminogen activator by fluorometric assay.
Sequence of Tissue-type plasminogen activator (Homo sapiens) (P00750 36-562 limits assumed): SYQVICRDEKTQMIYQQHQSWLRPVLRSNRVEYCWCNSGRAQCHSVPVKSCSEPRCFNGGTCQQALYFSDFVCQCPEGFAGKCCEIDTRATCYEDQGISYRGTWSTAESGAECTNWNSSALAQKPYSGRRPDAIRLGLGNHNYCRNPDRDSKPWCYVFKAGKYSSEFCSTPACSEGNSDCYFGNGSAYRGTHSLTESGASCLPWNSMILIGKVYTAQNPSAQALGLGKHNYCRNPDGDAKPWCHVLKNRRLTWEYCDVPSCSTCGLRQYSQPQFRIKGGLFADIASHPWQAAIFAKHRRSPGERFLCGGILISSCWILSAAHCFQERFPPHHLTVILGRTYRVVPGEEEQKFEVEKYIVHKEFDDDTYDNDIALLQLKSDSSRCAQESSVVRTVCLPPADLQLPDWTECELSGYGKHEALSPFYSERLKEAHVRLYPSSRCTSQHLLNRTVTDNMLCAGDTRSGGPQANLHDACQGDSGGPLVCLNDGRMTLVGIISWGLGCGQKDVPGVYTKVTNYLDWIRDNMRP

On to `CC[C@H](C)[C@H](NC(=O)[C@H](CCCNC(=N)N)NC(=O)[C@H](CCCNC(=N)N)NC(=O)c1ccc(/N=N/c2ccc(N(C)C)cc2)cc1)C(=O)N[C@@H](CC(=O)O)C(=O)NCCNc1cccc2c(S(=O)(=O)O)cccc12` (X1-RRID-{EDANS}), for which the outcome in assay [1] and in assay [2] was Active.
For `CC[C@H](C)[C@H](NC(=O)[C@H](CCCNC(=N)N)NC(=O)[C@H](CCCNC(=N)N)NC(=O)c1ccc(/N=N/c2ccc(N(C)C)cc2)cc1)C(=O)N[C@@H](CC(N)=O)C(=O)N[C@@H](CCCNC(=N)N)C(=O)O` (X1-RRINR-OH), the outcome in assay [1] was inactive. The result in assay [2] was Active.
With `CC[C@H](C)[C@H](NC(=O)[C@H](CCCNC(=N)N)NC(=O)[C@H](CCCNC(=N)N)NC(=O)c1ccc(/N=N/c2ccc(N(C)C)cc2)cc1)C(=O)N[C@@H](CC(N)=O)C(=O)N[C@@H](CCCNC(=N)N)C(=O)N[C@@H](CCC(=O)NCCNc1cccc2c(S(=O)(=O)O)cccc12)C(N)=O` (X1-RRINRE(EDANS)-NH2), the outcome in assay [3], in assay [4], in assay [1], in assay [6] and in assay [2] was Active. The result in assay [5] was inactive.
With `CC[C@H](C)[C@H](NC(=O)[C@H](CCCNC(=N)N)NC(=O)[C@H](CCCNC(=N)N)NC(=O)c1ccc(/N=N/c2ccc(N(C)C)cc2)cc1)C(=O)O`, the outcome in assay [1] was inactive. Moreover, the outcome in assay [2] was Active.
On the same counts, the results for `CC[C@H](C)[C@H](NC(=O)[C@H](CCCNC(=N)N)NC(=O)[C@H](CCCNC(=N)N)NC(=O)c1ccc(/N=N/c2ccc(N(C)C)cc2)cc1)C(=O)NCCNc1cccc2c(S(=O)(=O)O)cccc12` are “Active” and “Active”.
For `CN(C)c1ccc(/N=N/c2ccc(C(=O)N[C@@H](CCCNC(=N)N)C(=O)N[C@@H](CCCNC(=N)N)C(=O)O)cc2)cc1`, the outcome in assay [1] and in assay [2] was inactive.
As to `CC[C@H](C)[C@H](NC(=O)[C@H](CCCNC(=N)N)NC(=O)[C@H](CCCNC(=N)N)NC(=O)c1ccc(/N=N/c2ccc(N(C)C)cc2)cc1)C(=O)N[C@@H](CC(N)=O)C(=O)O` (X1-RRIN-OH), in assay [1], the result was inactive. Also, the outcome in assay [2] was Active.
The corresponding values for `CC[C@H](C)[C@H](NC(=O)[C@H](CCCNC(=N)N)NC(=O)[C@H](CCCNC(=N)N)NC(=O)c1ccc(/N=N/c2ccc(N(C)C)cc2)cc1)C(=O)N[C@@H](CC(N)=O)C(=O)N[C@@H](CCCNC(=N)N)C(=O)N[C@@H](CCC(=O)O)C(=O)NCCNc1cccc2c(S(=O)(=O)O)cccc12` (X1-RRINRE-{EDANS}) are “Active” and “Active”.
